From the RNAGym collection of RNA variant scans (doi:10.1126/science.aae0568) come the findings set out here.

Fewer inactive variants are shown than the library holds. A value given as a limit tells only on which side of the number the result lay.

Sequences and labels used below:
B1: tRNA (parent)
chain: GUUCCGUUGGCGUAAUGGUAACGCGUCUCCCUCCUAAGGAGAAGACUGCGGGUUCGAGUCCCGUACGGAACG

In the data set the parent is B1. In words: yeast fitness relative to wild type (ratio to wild type); higher = fitter; tRNA-Arg(CCU), competitive growth, 37 C, YPD. A digest of the protocol: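 The tRNA-Arg(CCU) gene variants were made by chemical synthesis with a 3% per-site mutation rate at 69 sites and inserted at the native genomic locus of Saccharomyces cerevisiae. After pooling, the strains were competed in YPD at 37°C for 24 hours in six parallel replicates. Gene amplicons from the start population and each end population were read by 100-nucleotide paired-end sequencing, and Darwinian fitness relative to wild type was taken from genotype frequency changes. Genotypes needed ≥ 100 starting reads, and estimates < 0.5 were set to 0.5.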
Take GUUCCGUUGGCGUAAUGGUAACGCGUCUCCCUCCUAAGGAGAAGACUGCGGGUUCGAGUUACGUACGGAACG: the yeast fitness amounted to 0.659. On to GUUCCGUUGGCGUAAUGGUAACGCGUCUCCCUCCUAAGGAGAAGACUGCGGGUUCGAGUUUCGUACGGAACG, for which the yeast fitness was found to be 0.717.

As to GUUCCGUUGGCGUAAUGGUAACGCGUCUCCCUCCUAAGGAGAAGACUGCGGGUUCGAGUGCCGUACGGAUCG, the yeast fitness was found to be 0.624. GUUCCGUUGGCGUAAUGGUAACGCGUCUCCCUCCUAAGGAGAAGACUGCGGGUUCGAGUGCCGUACGGACCG: the yeast fitness was determined as 0.66. Next, GUUCCGUUGGCGUAAUGGUAACGCGUCUCCCUCCUAAGGAGAAGACUGCGGGUUCGAGUGCCGUACGGAGCG: 0.58; GUUCCGUUGGCGUAAUGGUAACGCGUCUCCCUCCUAAGGAGAAGACUGCGGGUUCGAGUUCCGUACGGUACG: 0.771; GUUCCGUUGGCGUAAUGGUAACGCGUCUCCCUCCUAAGGAGAAGACUGCGGGUUCGAGGCCCGUACCGAACG: 0.659. Next, GUUCCGUUGGCGUAAUGGUAACGCGUCUCCCUCCUAAGGAGAAGACUGCGGGUUCGAGUCACGUACGGAACG: 0.707. GUUCCGUUGGCGUAAUGGUAACGCGUCUCCCUCCUAAGGAGAAGACUGCGGGUUCGAGUCGCGUACGGAACG: the yeast fitness worked out at 0.688. For the variant GUUCCGUUGGCGUAAUGGUAACGCGUCUCCCUCCUAAGGAGAAGACUGCGGGUUCGAGUCACGUAUGGAACG, the yeast fitness was determined as 0.691. Take GUUCCGUUGGCGUAAUGGUAACGCGUCUCCCUCCUAAGGAGAAGACUGCGGGUUCGAGUCACGUAAGGAACG: the yeast fitness is 0.627. For the variant GUUCCGUUGGCGUAAUGGUAACGCGUCUCCCUCCUAAGGAGAAGACUGCGGGUUCGAGUCACGUACGGCACG, the yeast fitness was 0.631. The value for GUUCCGUUGGCGUAAUGGUAACGCGUCUCCCUCCUAAGGAGAAGACUGCGGGUUCGAGUCACGUACGGUACG was 0.816; that for GUUCCGUUGGCGUAAUGGUAACGCGUCUCCCUCCUAAGGAGAAGACUGCGGGUUCGAGUGCCGUAGGGAACG was 0.576.

As for GUUCCGUUGGCGUAAUGGUAACGCGUCUCCCUCCUAAGGAGAAGACUGCGGGUUCGAGGCCCGUACGGCACG, the yeast fitness was found to be 0.653.

As to GUUCCGUUGGCGUAAUGGUAACGCGUCUCCCUCCUAAGGAGAAGACUGCGGGUUCGAGGCCCGUACGGGACG, the yeast fitness is 1. The value for GUUCCGUUGGCGUAAUGGUAACGCGUCUCCCUCCUAAGGAGAAGACUGCGGGUUCGAGUGCCGUGCGGAACG was 0.755; that for GUUCCGUUGGCGUAAUGGUAACGCGUCUCCCUCCUAAGGAGAAGACUGCGGGUUCGAGUGUCGUACGGAACG was 0.626. Consider GUUCCGUUGGCGUAAUGGUAACGCGUCUCCCUCCUAAGGAGAAGACUGCGGGUUCGAGUGGCGUACGGAACG, for which the yeast fitness was at most 0.5. On to GUUCCGUUGGCGUAAUGGUAACGCGUCUCCCUCCUAAGGAGAAGACUGCGGGUUCGAGUACCGUACGGAUCG, for which the yeast fitness is 0.68. Next, GUUCCGUUGGCGUAAUGGUAACGCGUCUCCCUCCUAAGGAGAAGACUGCGGGUUCGAGUUCCGUACGCAACG: 0.752; GUUCCGUUGGCGUAAUGGUAACGCGUCUCCCUCCUAAGGAGAAGACUGCGGGUUCGAGUAUCGUACGGAACG: 0.599; GUUCCGUUGGCGUAAUGGUAACGCGUCUCCCUCCUAAGGAGAAGACUGCGGGUUCGAGUAGCGUACGGAACG: 0.635. For the variant GUUCCGUUGGCGUAAUGGUAACGCGUCUCCCUCCUAAGGAGAAGACUGCGGGUUCGAGUACCGUACAGAACG, the yeast fitness stood at 0.679.

As for GUUCCGUUGGCGUAAUGGUAACGCGUCUCCCUCCUAAGGAGAAGACUGCGGGUUCGAGUGCCCUACGGAACG, the yeast fitness is at most 0.5. GUUCCGUUGGCGUAAUGGUAACGCGUCUCCCUCCUAAGGAGAAGACUGCGGGUUCGAGUUCUGUACGGAACG: the yeast fitness turned out to be 0.659. In the case of GUUCCGUUGGCGUAAUGGUAACGCGUCUCCCUCCUAAGGAGAAGACUGCGGGUUCGAGUAGCGUUCGGAACG, the yeast fitness was at most 0.5. With GUUCCGUUGGCGUAAUGGUAACGCGUCUCCCUCCUAAGGAGAAGACUGCGGGUUCGAGUUCCCUACGGAACG, the yeast fitness was determined as 0.572. Next, GUUCCGUUGGCGUAAUGGUAACGCGUCUCCCUCCUAAGGAGAAGACUGCGGGUUCGAGUGCCGUACGGUUCG: 0.545; GUUCCGUUGGCGUAAUGGUAACGCGUCUCCCUCCUAAGGAGAAGACUGCGGGUUCGAGUCAGGUACGGAACG: 0.619; GUUCCGUUGGCGUAAUGGUAACGCGUCUCCCUCCUAAGGAGAAGACUGCGGGUUCGAGUUCCGUAAGGAACG: 0.619. As to GUUCCGUUGGCGUAAUGGUAACGCGUCUCCCUCCUAAGGAGAAGACUGCGGGUUCGAGUUCCGUAGGGAACG, the yeast fitness turned out to be 0.687.

With GUUCCGUUGGCGUAAUGGUAACGCGUCUCCCUCCUAAGGAGAAGACUGCGGGUUCGAGUGCCGUAGGAAACG, the yeast fitness was at most 0.5. As for GUUCCGUUGGCGUAAUGGUAACGCGUCUCCCUCCUAAGGAGAAGACUGCGGGUUCGAGUACCGUACGUAACG, the yeast fitness was 0.587. Consider GUUCCGUUGGCGUAAUGGUAACGCGUCUCCCUCCUAAGGAGAAGACUGCGGGUUCGAGUCACGUAUGGCACG, for which the yeast fitness is 0.601. Regarding GUUCCGUUGGCGUAAUGGUAACGCGUCUCCCUCCUAAGGAGAAGACUGCGGGUUCGAGUCACGCACGGAACG, the yeast fitness amounted to 0.801.

For the variant GUUCCGUUGGCGUAAUGGUAACGCGUCUCCCUCCUAAGGAGAAGACUGCGGGUUCGAGUCACGUGCGGAACG, the yeast fitness worked out at 0.595. In the case of GUUCCGUUGGCGUAAUGGUAACGCGUCUCCCUCCUAAGGAGAAGACUGCGGGUUCGAGUCACGUACAGCACG, the yeast fitness was 0.524.
